Activity and MIC data for nine compounds are collected here from ChEMBL document CHEMBL1156892, “Synthesis and in vitro evaluation of bisphosphonated glycopeptide prodrugs for the treatment of osteomyelitis” (Bioorg Med Chem Lett, 2010).

Molecules are shown by their SMILES. Values after ≈ are worked out from the molar mass of the structure shown. Bounds are passed on as bounds.

One data set is filed under the species Oryctolagus cuniculus. The experiment in a line: Binding affinity to rabbit bone assessed as drug level bound to bone powder at 0.25 to 4 ug/ml after 24 hrs. Format: tissue-based. The following applies: Bone element.
The subject of data set [1] is Staphylococcus aureus. The experiment in a line: Antibacterial activity against Staphylococcus aureus ATCC 13709 in cation adjusted Mueller-Hinton broth by […] assay. Format: functional. The procedure, abridged: (§1)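 MIC determination against S. aureus ATCC13709. Medium is cation-adjusted Mueller-Hinton broth, alone or supplemented with mouse, human or rat serum as specified per line.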

The subject of data set [2] is Staphylococcus aureus. The experiment in a line: Antibacterial activity against Staphylococcus aureus ATCC 13709 in cation adjusted Mueller-Hinton broth by […] assay in presence of 50% mouse serum. Format: functional. The procedure, abridged: as §1
For data set [3], the system named is Staphylococcus aureus. The experiment in a line: Antibacterial activity against Staphylococcus aureus ATCC 13709 in cation adjusted Mueller-Hinton broth by […] assay in presence of 50% human serum. In kind it is functional. The procedure, abridged: as §1
Data set [4] concerns Staphylococcus aureus. Put plainly: Antibacterial activity against Staphylococcus aureus ATCC 13709 in cation adjusted Mueller-Hinton broth by […] assay in presence of 50% rat serum. Format: functional. In a few lines:
as §1

Data set [5] can be described thus: Stability in phosphate buffered saline assessed as conversion of drug to oritavancin after 24 hrs. Format: physicochemical. The following applies: buffer, BLD = below limit of detection. The procedure, abridged: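 Prodrugs incubated 24 h in phosphate-buffered saline. Regeneration of parent drug is expressed as % conversion. Parallel incubations were run in 50% rat or human serum diluted in PBS to assess enzymatic cleavage.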

Another data set has as its system Streptococcus pneumoniae. Put plainly: Antibacterial activity against Streptococcus pneumoniae ATCC 700902 by agar diffusion assay. In kind it is functional.
Data set [6] has as its system Staphylococcus aureus. The experiment in a line: Antibacterial activity against Staphylococcus aureus ATCC 13709 in cation adjusted Mueller-Hinton broth by […] assay in presence of 50% mouse serum in absence of polysorbate-80. Format: functional. In a few lines: (§2)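 MIC against S. aureus ATCC13709 in cation-adjusted Mueller-Hinton broth, alone or with mouse, human or rat serum, run without polysorbate-80 in the medium.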

The subject of data set [7] is Staphylococcus aureus. The experiment in a line: Antibacterial activity against Staphylococcus aureus ATCC 13709 in cation adjusted Mueller-Hinton broth by […] assay in presence of 50% human serum in absence of polysorbate-80. Format: functional. In a few lines:
as §2

The subject of data set [8] is Staphylococcus aureus. Put plainly: Antibacterial activity against Staphylococcus aureus ATCC 13709 in cation adjusted Mueller-Hinton broth by […] assay in absence of polysorbate-80. Format: functional. The procedure, abridged: as §2
For data set [9], the system named is Staphylococcus aureus. Put plainly: Antibacterial activity against Staphylococcus aureus ATCC 13709 in cation adjusted Mueller-Hinton broth by […] assay in presence of 50% rat serum in absence of polysorbate-80. In kind it is functional. The procedure, abridged:
as §2

Consider `CC(C)C[C@H](C(=O)N[C@H]1C(=O)N[C@@H](CC(N)=O)C(=O)N[C@H]2C(=O)N[C@H]3C(=O)N[C@H](C(=O)N[C@H](C(=O)O)c4cc(O)cc(O)c4-c4cc3ccc4O)[C@H](O[C@H]3C[C@](C)(N)[C@@H](O)[C@H](C)O3)c3cc(Cl)c(c(Cl)c3)Oc3cc2cc(c3O[C@H]2O[C@@H](CO)[C@@H](O)[C@H](O)[C@H]2O[C@@H]2C[C@@](C)(NCc3ccc(-c4ccc(Cl)cc4)cc3)[C@@H](O)[C@@H](C)O2)Oc2ccc(cc2Cl)[C@H]1O)N(C)C(=O)OCOC(=O)CCCC(P(=O)(O)O)P(=O)(O)O`, for which the Activity in the data set filed under Oryctolagus cuniculus is 99.9%; in data set [5], “BLD”. The minimal inhibitory concentration (MIC) is 32 µg/mL (≈ 14.9 µM) against Staphylococcus aureus [1], 32 µg/mL in the data set on Staphylococcus aureus [2], more than 32 µg/mL in the data set with Staphylococcus aureus [3] and 32 µg/mL with Staphylococcus aureus [4].

Regarding `CN[C@H](CC(C)C)C(=O)N[C@H]1C(=O)N[C@@H](CC(N)=O)C(=O)N[C@H]2C(=O)N[C@H]3C(=O)N[C@H](C(=O)N[C@H](C(=O)OCC(=O)NC(P(=O)(O)O)P(=O)(O)O)c4cc(O)cc(O)c4-c4cc3ccc4O)[C@H](O)c3cc(Cl)c(c(Cl)c3)Oc3cc2cc(c3O[C@H]2O[C@@H](CO)[C@@H](O)[C@H](O)[C@H]2O[C@@H]2C[C@@](C)(N)[C@@H](O)[C@@H](C)O2)Oc2ccc(cc2Cl)[C@H]1O`, the Activity in the data set filed under Oryctolagus cuniculus came to 96.5%. Besides, the MIC with Staphylococcus aureus [1] worked out at 16 µg/mL (≈ 9.33 µM); with Staphylococcus aureus [2], 16 µg/mL; with Staphylococcus aureus [3] it was 8 µg/mL; with Staphylococcus aureus [4] it was 32 µg/mL.

`CN[C@H](CC(C)C)C(=O)N[C@H]1C(=O)N[C@@H](CC(N)=O)C(=O)N[C@H]2C(=O)N[C@H]3C(=O)N[C@H](C(=O)N[C@H](C(=O)O)c4cc(O)cc(O)c4-c4cc3ccc4O)[C@H](O[C@H]3C[C@](C)(N)[C@@H](O)[C@H](C)O3)c3ccc(c(Cl)c3)Oc3cc2cc(c3O[C@@H]2O[C@H](CO)[C@@H](O)[C@H](O)[C@H]2O[C@H]2C[C@](C)(NCc3ccc(-c4ccc(Cl)cc4)cc3)[C@@H](O)[C@H](C)O2)Oc2ccc(cc2Cl)[C@H]1O` [ORITAVANCIN]: the minimum inhibitory concentration (MIC) is 0.001 µg/mL (≈ 0.000558 µM) against Streptococcus pneumoniae; 2 µg/mL in the data set with Staphylococcus aureus [6]; 1 µg/mL in the data set with Staphylococcus aureus [7]; 0.5 µg/mL (≈ 0.279 µM) with Staphylococcus aureus [8]; 0.25 µg/mL with Staphylococcus aureus [9].

With `CN[C@H](CC(C)C)C(=O)N[C@H]1C(=O)N[C@@H](CC(N)=O)C(=O)N[C@H]2C(=O)N[C@H]3C(=O)N[C@H](C(=O)N[C@H](C(=O)OCC(=O)NC(P(=O)(O)O)P(=O)(O)O)c4cc(O)cc(O)c4-c4cc3ccc4O)[C@H](O[C@H]3C[C@](C)(N)[C@@H](O)[C@H](C)O3)c3cc(Cl)c(c(Cl)c3)Oc3cc2cc(c3O[C@H]2O[C@@H](CO)[C@@H](O)[C@H](O)[C@H]2O[C@@H]2C[C@@](C)(NCc3ccc(-c4ccc(Cl)cc4)cc3)[C@@H](O)[C@@H](C)O2)Oc2ccc(cc2Cl)[C@H]1O`, in the data set listed under Oryctolagus cuniculus, the Activity is 97.6%. The minimum inhibitory concentration (MIC) in the data set on Staphylococcus aureus [1] came to 16 µg/mL (≈ 7.77 µM); in the data set with Staphylococcus aureus [2], 2 µg/mL; in the data set on Staphylococcus aureus [3], 32 µg/mL; in the data set on Staphylococcus aureus [4] it was 2 µg/mL.

`CC(C)C[C@H](C(=O)N[C@H]1C(=O)N[C@@H](CC(N)=O)C(=O)N[C@H]2C(=O)N[C@H]3C(=O)N[C@H](C(=O)N[C@H](C(=O)O)c4cc(O)cc(O)c4-c4cc3ccc4O)[C@H](O[C@H]3C[C@](C)(N)[C@@H](O)[C@H](C)O3)c3cc(Cl)c(c(Cl)c3)Oc3cc2cc(c3O[C@H]2O[C@@H](CO)[C@@H](O)[C@H](O)[C@H]2O[C@@H]2C[C@@](C)(NCc3ccc(-c4ccc(Cl)cc4)cc3)[C@@H](O)[C@@H](C)O2)Oc2ccc(cc2Cl)[C@H]1O)N(C)C(=O)CC(P(=O)(O)O)P(=O)(O)O`: the Activity in the data set filed under Oryctolagus cuniculus turned out to be 99.9%. Moreover, the minimum inhibitory concentration (MIC) against Staphylococcus aureus [1] turned out to be 32 µg/mL (≈ 15.7 µM); in the data set on Staphylococcus aureus [2] it was 4 µg/mL; with Staphylococcus aureus [3], 32 µg/mL; in the data set on Staphylococcus aureus [4] it was 4 µg/mL.

With `CC(C)C[C@H](C(=O)N[C@H]1C(=O)N[C@@H](CC(N)=O)C(=O)N[C@H]2C(=O)N[C@H]3C(=O)N[C@H](C(=O)N[C@H](C(=O)O)c4cc(O)cc(O)c4-c4cc3ccc4O)[C@H](O[C@H]3C[C@](C)(N)[C@@H](O)[C@H](C)O3)c3cc(Cl)c(c(Cl)c3)Oc3cc2cc(c3O[C@H]2O[C@@H](CO)[C@@H](O)[C@H](O)[C@H]2O[C@@H]2C[C@@](C)(NCc3ccc(-c4ccc(Cl)cc4)cc3)[C@@H](O)[C@@H](C)O2)Oc2ccc(cc2Cl)[C@H]1O)N(C)C(=O)CCC(P(=O)(O)O)P(=O)(O)O`, the Activity in the data set listed under Oryctolagus cuniculus was 99.8%. In addition, the MIC against Staphylococcus aureus [1], in the data set with Staphylococcus aureus [2], with Staphylococcus aureus [3] and in the data set on Staphylococcus aureus [4] was more than 32 µg/mL in each case.

Turning to `CN[C@H](CC(C)C)C(=O)N[C@H]1C(=O)N[C@@H](CC(N)=O)C(=O)N[C@H]2C(=O)N[C@H]3C(=O)N[C@H](C(=O)N[C@H](C(=O)OCC(=O)Nc4ccc(CC(P(=O)(O)O)P(=O)(O)O)cc4)c4cc(O)cc(O)c4-c4cc3ccc4O)[C@H](O)c3cc(Cl)c(c(Cl)c3)Oc3cc2cc(c3O[C@H]2O[C@@H](CO)[C@@H](O)[C@H](O)[C@H]2O[C@@H]2C[C@@](C)(N)[C@@H](O)[C@@H](C)O2)Oc2ccc(cc2Cl)[C@H]1O`, the Activity in the data set listed under Oryctolagus cuniculus turned out to be 96.7%. Moreover, the MIC against Staphylococcus aureus [1] came out at 16 µg/mL (≈ 8.86 µM); in the data set on Staphylococcus aureus [2] it was 16 µg/mL; in the data set with Staphylococcus aureus [3] it was 16 µg/mL; with Staphylococcus aureus [4] it was 32 µg/mL.

Regarding `CC(C)C[C@H](C(=O)N[C@H]1C(=O)N[C@@H](CC(N)=O)C(=O)N[C@H]2C(=O)N[C@H]3C(=O)N[C@H](C(=O)N[C@H](C(=O)O)c4cc(O)cc(O)c4-c4cc3ccc4O)[C@H](O[C@H]3C[C@](C)(N)[C@@H](O)[C@H](C)O3)c3cc(Cl)c(c(Cl)c3)Oc3cc2cc(c3O[C@H]2O[C@@H](CO)[C@@H](O)[C@H](O)[C@H]2O[C@@H]2C[C@@](C)(NCc3ccc(-c4ccc(Cl)cc4)cc3)[C@@H](O)[C@@H](C)O2)Oc2ccc(cc2Cl)[C@H]1O)N(C)C(=O)OCOC(=O)CCC(P(=O)(O)O)P(=O)(O)O`, the Activity in the data set filed under Oryctolagus cuniculus worked out at 96.9%. Besides, the MIC is 8 µg/mL (≈ 3.75 µM) against Staphylococcus aureus [1], 0.5 µg/mL with Staphylococcus aureus [2], 4 µg/mL in the data set on Staphylococcus aureus [3] and 1 µg/mL with Staphylococcus aureus [4].

With `CN[C@H](CC(C)C)C(=O)N[C@H]1C(=O)N[C@@H](CC(N)=O)C(=O)N[C@H]2C(=O)N[C@H]3C(=O)N[C@H](C(=O)N[C@H](C(=O)OCC(=O)Nc4ccc(CC(P(=O)(O)O)P(=O)(O)O)cc4)c4cc(O)cc(O)c4-c4cc3ccc4O)[C@H](O[C@H]3C[C@](C)(N)[C@@H](O)[C@H](C)O3)c3cc(Cl)c(c(Cl)c3)Oc3cc2cc(c3O[C@H]2O[C@@H](CO)[C@@H](O)[C@H](O)[C@H]2O[C@@H]2C[C@@](C)(NCc3ccc(-c4ccc(Cl)cc4)cc3)[C@@H](O)[C@@H](C)O2)Oc2ccc(cc2Cl)[C@H]1O`, the MIC against Staphylococcus aureus [1] was more than 32 µg/mL; with Staphylococcus aureus [2], 8 µg/mL; in the data set on Staphylococcus aureus [3] it was more than 32 µg/mL; in the data set with Staphylococcus aureus [4] it was 8 µg/mL.
